Results as given in ChEMBL document CHEMBL1127575, “Synthesis of androst-5-en-7-ones and androsta-3,5-dien-7-ones and their related 7-deoxy analogs as conformational and catalytic probes for the active site of aromatase” (J Med Chem, 1994).

What was measured:
[1] = target: T1, Aromatase (Homo sapiens, UniProt P11511); test: Binding affinity for aromatase cytochrome P45019A1 by analysis of Dixon plot
T1 sequence (P11511 whole entry): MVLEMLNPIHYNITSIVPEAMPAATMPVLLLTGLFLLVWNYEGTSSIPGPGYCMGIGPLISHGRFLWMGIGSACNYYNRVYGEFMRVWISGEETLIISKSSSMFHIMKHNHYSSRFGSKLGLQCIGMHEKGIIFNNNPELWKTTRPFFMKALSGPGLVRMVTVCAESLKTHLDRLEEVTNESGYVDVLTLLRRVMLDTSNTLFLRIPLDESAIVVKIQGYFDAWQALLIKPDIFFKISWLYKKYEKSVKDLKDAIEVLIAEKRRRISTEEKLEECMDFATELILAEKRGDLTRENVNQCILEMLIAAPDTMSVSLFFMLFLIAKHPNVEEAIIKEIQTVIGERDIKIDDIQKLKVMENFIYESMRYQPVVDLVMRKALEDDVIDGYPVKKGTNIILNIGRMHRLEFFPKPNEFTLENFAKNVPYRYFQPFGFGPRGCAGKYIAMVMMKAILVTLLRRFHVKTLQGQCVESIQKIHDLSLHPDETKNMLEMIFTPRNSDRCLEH

[2] = target: T1, Aromatase; test: In vitro competitive inhibitory activity was measured on Cytochrome P450 19A1 of human placental microsomes
[3] = target: T1, Aromatase; test: The binding affinity was determined on Cytochrome P450 19A1 by analysis of Dixon plot
[4] = target: T1, Aromatase; test: Time dependent inactivation of Cytochrome P450 19A1 was obtained by Kitz-Wilson plot
[5] = target: T1, Aromatase; test: Time dependent inactivation of aromatase cytochrome P450 19A1 from Kitz-Wilson plot
How it was run: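 Human placental microsomes (105000g pellet, washed with 0.05 mM dithiothreitol, lyophilized) incubated with inhibitor plus NADPH in 67 mM phosphate buffer in air. Residual aromatase activity then measured in 5-min kinetic assay by 3H2O release from [1β-3H]androstenedione. Pseudo-first-order loss over first 12 min analysed by Kitz-Wilson method. Double-reciprocal plot of kobs versus inhibitor concentration gave kinact and Ki. Points are means of duplicates.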

Compound	Ki [1] [µM]	IC50 [2] [µM]	Ki [3] [µM]	Ki [4] [µM]	kinact [4] [s⁻¹]	Ki [5] [µM]	kinact [5] [s⁻¹]
C[C@]12CCC(=O)C=C1CC[C@@H]1[C@@H]2CC[C@]2(C)C(=O)CC[C@@H]12 [ANDROSTENEDIONE]	0.02	0.3					
CC12CCC3C(CC=C4CCCCC43C)C1C[C@@H](Br)C2=O (stereo partly specified)		55	11				
CC12CCC3C4CCC=CC4=CC(=O)C3C1CCC2=O (stereo unspecified)		33	3				
CC12CCC3C(C(=O)C=C4C=CCCC43C)C1CCC2=O (stereo unspecified)		1.8	0.22	0.18	0.00198		
CC12CCC3C(C(=O)C=C4CCCCC43CO)C1CCC2=O (stereo unspecified)		56	11	11	0.000967		
CC12CCC3C(C(=O)C=C4CCCCC43CO)C1CCC2O (stereo unspecified)		140	45				
CC12CCC3C(CC=C4C=CCCC43C)C1CCC2=O (stereo unspecified)		0.34	0.058				
CC12CCC3C(C(=O)C=C4CCCCC43C)C1CCC2=O (stereo unspecified)		1.8	0.25	0.15	0.00115		
CC12CCCCC1=CCC1C2CCC2(C)C(O)CCC12 (stereo unspecified)		30	3				
C[C@]12CCCCC1=CC[C@@H]1[C@@H]2CC[C@]2(C)C(=O)CC[C@@H]12		0.66	0.12				
CC12CCC3C(C(=O)C=C4CCCCC43C=O)C1CCC2=O (stereo unspecified)		60	13	20	0.00238		
CC12CCC3C(CC=C4CCCCC43CO)C1CCC2O (stereo unspecified)	9.8	62					
CC12CCC3C(CC=C4CCCCC43C=O)C1CCC2=O (stereo unspecified)	1.4	9					
CC12CCC3C(C(=O)C=C4C=CCCC43C=O)C1CCC2=O (stereo unspecified)		11	1.8			2.9	0.00315
CC12CCC3C(C(=O)C=C4C=CCCC43CO)C1CCC2=O (stereo unspecified)		60	15			7	0.00147
C[C@]12CC[C@H]3[C@@H](CC=C4CCCC[C@@]43CO)[C@@H]1CCC2=O		6.9	1				
CC12CCC3C4CCCCC4=CC(=O)C3C1CCC2=O (stereo unspecified)		28	2.4	2.6	0.00113		
CC12CCC3C4CCC(=O)C=C4CCC3C1CCC2=O (stereo unspecified)	0.14	1.2					
CC12CCCCC1=CC(=O)C1C2CCC2(C)C(O)CCC12 (stereo unspecified)		42	5.5				
CC12CCC=CC1=CC(=O)C1C2CCC2(C)C1CC[C@@H]2O (stereo partly specified)		42	5.3				
CC12CCC=CC1=CCC1C2CCC2(C)C1CC[C@@H]2O (stereo partly specified)		18	2				
